Source: ChEMBL document CHEMBL1145015, “Structure-activity relationships of 1,2,4-benzotriazine 1,4-dioxides as hypoxia-selective analogues of tirapazamine” (J Med Chem, 2003)

How the values were obtained:
[1] = Intraexperimental difference between the hypoxic and aerobic cytotoxicity; format: functional
Summary of the method: (§1)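 Clonogenic SCCVII survival after 1 h drug exposure at 37 °C, either hypoxic (<200 ppm O2, 95% N2/5% CO2) or aerobic (95% air/5% CO2). Colonies of >50 cells counted after 10–14 days. HCR = aerobic C10 / hypoxic C10, with both values from the same experiment.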

[2] = Concentration required to reduce plating efficiency to 10 percent of controls, under aerobic conditions in mouse SCCVII tumor cells.; format: functional, SCC-7
Summary of the method: (§2)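 SCCVII cells plated in glass dishes (2×10^5 to 1×10^6 per dish) 1–2 days ahead. Drug freshly dissolved, given in complete medium for 1 h at 37 °C with shaking. Hypoxia (<200 ppm O2) by repeated evacuation/flushing with 95% N2 + 5% CO2; aerobic controls flushed with 95% air + 5% CO2. Cells washed, trypsinized, replated. Crystal violet stain after 10–14 days, >50-cell colonies scored. C10 is the concentration giving 10% of control plating efficiency.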

[3] = Concentration required to reduce plating efficiency to 10 percent of controls, under hypoxic conditions in mouse SCCVII tumor cells.; format: functional, SCC-7; summary of the method: as §2
[4] = Intraexperimental ratio of hypoxic TPZ C10 to hypoxic BTO C10 in mouse SCCVII tumor cells.; format: functional, SCC-7
Summary of the method: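 Computed within each experiment from the clonogenic SCCVII assay (1 h drug exposure, hypoxia <200 ppm O2 by gas evacuation/flushing, colony counting after 10–14 days). RHT = C10 of TPZ under hypoxia divided by C10 of the analogue under hypoxia.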

[5] = Partition coefficient (logP); format: physicochemical; conditions: octanol/water
Summary of the method: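 Octanol/water partition at pH 7.4, measured by low-volume shake flask. Drug in both the octanol and buffer phases quantified by HPLC.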

[6] = tested on: SCC-7; test: Inhibitory concentration against murine SCCVII cell line under hypoxic condition; format: functional, cell-based; conditions: Mus musculus
Summary of the method: (§3)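 SRB proliferation assay in 96-well plates. SCCVII (200 cells) or HT-29 (1000 cells) seeded in αMEM + 10% FCS with glucose (17 mM final) and 100 μM 2'-deoxycytidine, then attached for 3 h. Cells exposed for 4 h at 37 °C to 2-fold serial dilutions in triplicate, either oxic (20% O2, 5% CO2) or in an anaerobic chamber (<0.001% O2). After washing, cells grew for 5 (oxic) or 6 (anoxic) days before SRB staining. IC50 values are the mean of three independent experiments.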

[7] = tested on: SCC-7; test: Inhibitory concentration against murine SCCVII cell line under aerobic condition; format: functional, cell-based; conditions: Mus musculus; summary of the method: as §3
[8] = tested on: SCC-7; test: Interexperimental ratio of hypoxic TPZ C10 to hypoxic BTO C10 using murine SCCVII cell line; format: functional, Mus musculus
[9] = tested on: HT-29; test: Inhibitory concentration against human adenocarcinoma HT-29 cell line under hypoxic condition; format: functional, cell-based; summary of the method: as §3
[10] = tested on: HT-29; test: Inhibitory concentration against human adenocarcinoma HT-29 cell line under aerobic condition; format: functional, cell-based; summary of the method: as §3
[11] = tested on: HT-29; test: Interexperimental ratio of hypoxic TPZ C10 to hypoxic BTO C10 using human adenocarcinoma HT-29 cell line; format: functional
[12] = Interexperimental difference between the hypoxic and aerobic cytotoxicity using human adenocarcinoma HT-29 cell line; format: functional
[13] = Interexperimental difference between the hypoxic and aerobic cytotoxicity using murine SCCVII cell line; format: functional, SCC-7
[14] = Intraexperimental difference between the hypoxic and aerobic cytotoxicity in mouse SCCVII tumor cells; format: functional, SCC-7; summary of the method: as §1

Structure (SMILES)	HCR [1]	C10 [2]	C10 [3]	RHT [4]	logP [5]	IC50 [6]	IC50 [7]	RHT [8]	IC50 [9]	IC50 [10]	RHT [11]	HCR [12]	HCR [13]	HCR [14]
CCCCS(=O)(=O)c1cccc2c1[n+]([O-])nc(N)[n+]2[O-]	21.1	175 µM	8.31 µM	1.2	–	–	–	–	–	–	–	–	–	–
CS(=O)(=O)c1ccc2c(c1)[n+]([O-])nc(N)[n+]2[O-]	7.9	251 µM	31.7 µM	0.32	-1.15	–	–	–	–	–	–	–	–	–
CCN(CC)c1cccc2c1[n+]([O-])nc(N)[n+]2[O-]	16.7	1904 µM	114 µM	0.089	0.82	–	–	–	–	–	–	–	–	–
Nc1n[n+]([O-])c2c(F)cccc2[n+]1[O-]	–	132 µM	10.2 µM	1	–	1.2 µM	23.7 µM	1.9	2.1 µM	8.7 µM	2.5	4.1	13.9	13
CCN(CC)c1ccc2c(c1)[n+]([O-])nc(N)[n+]2[O-]	–	> 725 µM	>72.5 µM	<0.14	–	–	–	–	–	–	–	–	–	–
Nc1n[n+]([O-])c2c(C(F)(F)F)cccc2[n+]1[O-]	112.5	626 µM	5.56 µM	1.8	0.53	–	–	–	–	–	–	–	–	–
Nc1n[n+]([O-])c2ccc(Cl)cc2[n+]1[O-]	–	140 µM	6.47 µM	1.6	–	0.98 µM	21.1 µM	2.4	1.3 µM	41.2 µM	4.1	33	22.5	21.6
Nc1n[n+]([O-])c2ccc(F)cc2[n+]1[O-]	11.2	114 µM	10.2 µM	1	–	–	–	–	–	–	–	–	–	–
CS(=O)(=O)c1cccc2c1[n+]([O-])nc(N)[n+]2[O-]	–	338 µM	50.8 µM	0.2	-1.38	9.7 µM	15.5 µM	0.2	15.1 µM	69.8 µM	0.4	4.5	1.6	6.7
Nc1n[n+]([O-])c2cc(C(F)(F)F)ccc2[n+]1[O-]	–	305 µM	9.14 µM	1.1	0.81	0.92 µM	23.9 µM	2.6	2.1 µM	79.1 µM	2.5	35.7	27.7	33.3
CCCCS(=O)(=O)c1ccc2c(c1)[n+]([O-])c(N)n[n+]2[O-]	<6.3	<102 µM	16.2 µM	0.63	–	–	–	–	–	–	–	–	–	–
Nc1n[n+]([O-])c2ccc(C(F)(F)F)cc2[n+]1[O-]	13.3	110 µM	8.23 µM	1.2	–	–	–	–	–	–	–	–	–	–
CCN(CC)c1cccc2c1[n+]([O-])c(N)n[n+]2[O-]	0.87	58.7 µM	67.7 µM	0.15	–	–	–	–	–	–	–	–	–	–
Nc1n[n+]([O-])c2cc([N+](=O)[O-])ccc2[n+]1[O-]	–	36.3 µM	5.37 µM	1.9	–	0.7 µM	2.8 µM	3.4	0.79 µM	14.1 µM	6.7	14.8	4.1	6.8
COc1cccc2c1[n+]([O-])c(N)n[n+]2[O-]	0.83	47.9 µM	58 µM	0.18	–	–	–	–	–	–	–	–	–	–
Cc1cccc2c1[n+]([O-])nc(N)[n+]2[O-]	102.9	2538 µM	24.7 µM	0.41	0.24	–	–	–	–	–	–	–	–	–
CCN(CC)c1ccc2c(c1)[n+]([O-])c(N)n[n+]2[O-]	–	>1269 µM	>50.8 µM	<0.2	–	–	–	–	–	–	–	–	–	–
